Converted amounts (≈) assume the structure as drawn.
Experiments:
[1] = system: Eikenella corrodens; assay: Antibacterial activity against anaerobic Bacteroides corrodens 1874; assay type: functional
In short: (§1)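 MIC by agar dilution following the NCCLS M11-A2 (2nd ed.) procedure for antimicrobial testing of anaerobic bacteria.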

[2] = system: Phocaeicola vulgatus; assay: Antibacterial activity against anaerobic Bacteroides vulgatus 1211; assay type: functional; in short: as §1
[3] = system: Bacteroides thetaiotaomicron; assay: Antibacterial activity against anaerobic Bacteroides thetaiotaomicron 1438; assay type: functional; in short: as §1
[4] = system: Prevotella melaninogenica; assay: Antibacterial activity against anaerobic Bacteroides melaninogenicus 1856/28; assay type: functional; in short: as §1
[5] = system: Prevotella melaninogenica; assay: Antibacterial activity against anaerobic Bacteroides melaninogenicus 2736; assay type: functional; in short: as §1
[6] = system: Bacteroides fragilis; assay: Antibacterial activity against anaerobic Bacteroides fragilis 111; assay type: functional; in short: as §1
[7] = system: Bacteroides fragilis; assay: Antibacterial activity against anaerobic Bacteroides fragilis 1877; assay type: functional; in short: as §1
[8] = system: Bacteroides fragilis; assay: Antibacterial activity against anaerobic Bacteroides fragilis 1936B; assay type: functional; in short: as §1
[9] = system: Clostridioides difficile; assay: Antibacterial activity against anaerobic Clostridium difficile 2994 strain; assay type: functional; in short: as §1
[10] = system: Clostridium perfringens; assay: Antibacterial activity against anaerobic Clostridium perfringens 81; assay type: functional
In short: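 Agar dilution MIC following NCCLS document M11-A2 (Vol. 10, no. 15), the method for antimicrobial testing of anaerobic bacteria; value reported as minimum inhibitory concentration.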

[11] = system: Clostridium septicum; assay: Antibacterial activity against anaerobic Clostridium septicum 1128; assay type: functional; in short: as §1
[12] = system: Escherichia coli; assay: Antibacterial activity against aerobic Escherichia coli EC14; assay type: functional
In short: (§2)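 MIC by agar dilution following the NCCLS M7-A2 (2nd ed.) procedure for bacteria that grow aerobically.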

[13] = Antibacterial activity against anaerobic Eubacterium aerofaciens 1235; assay type: functional; conditions: Collinsella aerofaciens; in short: as §1
[14] = system: Klebsiella aerogenes; assay: Antibacterial activity against aerobic Enterobacter aerogenes C32; assay type: functional; in short: as §2
[15] = Antibacterial activity against anaerobic Fusobacterium symbiosum 1470; assay type: functional, fusobacterium symbosium; in short: as §1
[16] = system: Fusobacterium necrophorum; assay: Antibacterial activity against anaerobic Fusobacterium necrophorum 6054A; assay type: functional; in short: as §1
[17] = system: Haemophilus influenzae; assay: Antibacterial activity against aerobic Haemophilus influenzae RES 76; assay type: functional; in short: as §2
[18] = system: Klebsiella pneumoniae; assay: Antibacterial activity against aerobic Klebsiella pneumoniae X26; assay type: functional; in short: as §2
[19] = system: Peptostreptococcus anaerobius; assay: Antibacterial activity against anaerobic Peptostreptococcus anaerobius 1451; assay type: functional; in short: as §1
[20] = Antibacterial activity against anaerobic Peptostreptococcus intermedius 1264; assay type: functional; in short: as §1
[21] = system: Pseudomonas aeruginosa; assay: Antibacterial activity against aerobic Pseudomonas aeruginosa X239 strain; assay type: functional; in short: as §2
[22] = Antibacterial activity against anaerobic Peptococcus asaccharolyticus 1302; assay type: functional; conditions: Peptoniphilus asaccharolyticus; in short: as §1
[23] = system: Anaerococcus prevotii; assay: Antibacterial activity against anaerobic Peptococcus prevoti 1281; assay type: functional; in short: as §1
[24] = system: Cutibacterium acnes; assay: Antibacterial activity against anaerobic Propionibacterium acnes 79; assay type: functional; in short: as §1
[25] = system: Staphylococcus epidermidis; assay: Antibacterial activity against aerobic Staphylococcus epidermidis 222; assay type: functional; in short: as §2
[26] = system: Streptococcus pneumoniae; assay: Antibacterial activity against aerobic Streptococcus pneumoniae PARK; assay type: functional; in short: as §2
[27] = system: Staphylococcus aureus; assay: Antibacterial activity against aerobic Staphylococcus aureus X1.1 strain; assay type: functional; in short: as §2

| SMILES | MIC [1] | MIC [2] | MIC [3] | MIC [4] | MIC [5] | MIC [6] | MIC [7] | MIC [8] | MIC [9] | MIC [10] | MIC [11] | MIC [12] | MIC [13] | MIC [14] | MIC [15] | MIC [16] | MIC [17] | MIC [18] | MIC [19] | MIC [20] | further results |
| --- | --- | --- | --- | --- | --- | --- | --- | --- | --- | --- | --- | --- | --- | --- | --- | --- | --- | --- | --- | --- | --- |
| CO/N=C(\C(=O)N[C@@H]1C(=O)N2C(C(=O)O)=C(Sc3ncc(C(F)(F)F)s3)CC[C@H]12)c1csc(N)n1 | 128 µg/mL (≈ 233 µM) | 8 µg/mL (≈ 14.6 µM) | 4 µg/mL (≈ 7.29 µM) | 0.125 µg/mL (≈ 0.228 µM) | 32 µg/mL (≈ 58.3 µM) | 128 µg/mL (≈ 233 µM) | 4 µg/mL (≈ 7.29 µM) | 128 µg/mL (≈ 233 µM) | 0.06 µg/mL (≈ 0.109 µM) | 0.06 µg/mL (≈ 0.109 µM) | 0.5 µg/mL (≈ 0.911 µM) | 0.25 µg/mL (≈ 0.456 µM) | 16 µg/mL (≈ 29.2 µM) | 0.5 µg/mL (≈ 0.911 µM) | 2 µg/mL (≈ 3.65 µM) | 0.25 µg/mL (≈ 0.456 µM) | 0.06 µg/mL (≈ 0.109 µM) | 0.03 µg/mL (≈ 0.0547 µM) | 0.5 µg/mL (≈ 0.911 µM) | 0.015 µg/mL (≈ 0.0273 µM) | MIC [21]: 128 µg/mL (≈ 233 µM); MIC [22]: 0.125 µg/mL (≈ 0.228 µM); MIC [23]: 0.5 µg/mL (≈ 0.911 µM); MIC [24]: 0.008 µg/mL (≈ 0.0146 µM); MIC [25]: 1 µg/mL (≈ 1.82 µM); MIC [26]: 0.008 µg/mL (≈ 0.0146 µM); MIC [27]: 0.25 µg/mL (≈ 0.456 µM) |
| CO/N=C(\C(=O)N[C@@H]1C(=O)N2C(C(=O)O)=C(Sc3ncc([N+](=O)[O-])s3)CC[C@H]12)c1csc(N)n1 | 8 µg/mL (≈ 15.2 µM) | 2 µg/mL (≈ 3.81 µM) | ≤ 0.5 µg/mL | 4 µg/mL (≈ 7.61 µM) | 4 µg/mL (≈ 7.61 µM) | 8 µg/mL (≈ 15.2 µM) | 2 µg/mL (≈ 3.81 µM) | 4 µg/mL (≈ 7.61 µM) | 2 µg/mL (≈ 3.81 µM) | 2 µg/mL (≈ 3.81 µM) | ≤ 0.5 µg/mL | 0.5 µg/mL (≈ 0.951 µM) | 8 µg/mL (≈ 15.2 µM) | 2 µg/mL (≈ 3.81 µM) | 1 µg/mL (≈ 1.9 µM) | ≤ 0.5 µg/mL | 0.06 µg/mL (≈ 0.114 µM) | 0.125 µg/mL (≈ 0.238 µM) | ≤ 0.5 µg/mL | ≤ 0.5 µg/mL | MIC [21]: > 128 µg/mL; MIC [22]: ≤ 0.5 µg/mL; MIC [23]: ≤ 0.5 µg/mL; MIC [24]: ≤ 0.5 µg/mL; MIC [25]: 0.5 µg/mL (≈ 0.951 µM); MIC [26]: 0.008 µg/mL (≈ 0.0152 µM); MIC [27]: 0.125 µg/mL (≈ 0.238 µM) |
| CO/N=C(\C(=O)N[C@@H]1C(=O)N2C(C(=O)O)=C(Sc3ncc(S(C)(=O)=O)s3)CC[C@H]12)c1csc(N)n1 | > 128 µg/mL | 16 µg/mL (≈ 28.6 µM) | 2 µg/mL (≈ 3.58 µM) | 0.125 µg/mL (≈ 0.224 µM) | 32 µg/mL (≈ 57.3 µM) | > 128 µg/mL | 32 µg/mL (≈ 57.3 µM) | > 128 µg/mL | 0.125 µg/mL (≈ 0.224 µM) | 0.25 µg/mL (≈ 0.448 µM) | 16 µg/mL (≈ 28.6 µM) | 0.06 µg/mL (≈ 0.107 µM) | 32 µg/mL (≈ 57.3 µM) | 0.25 µg/mL (≈ 0.448 µM) | 8 µg/mL (≈ 14.3 µM) | 0.008 µg/mL (≈ 0.0143 µM) | 0.015 µg/mL (≈ 0.0269 µM) | 0.03 µg/mL (≈ 0.0537 µM) | 0.5 µg/mL (≈ 0.895 µM) | 0.03 µg/mL (≈ 0.0537 µM) | MIC [21]: > 128 µg/mL; MIC [22]: 0.25 µg/mL (≈ 0.448 µM); MIC [23]: 0.25 µg/mL (≈ 0.448 µM); MIC [24]: 0.03 µg/mL (≈ 0.0537 µM); MIC [25]: 1 µg/mL (≈ 1.79 µM); MIC [26]: 0.008 µg/mL (≈ 0.0143 µM); MIC [27]: 0.25 µg/mL (≈ 0.448 µM) |
